How the values were obtained:
[1] = biological target: T1, Lysine-specific demethylase 4D (Homo sapiens) (UniProt Q6B0I6); assay: Binding affinity to N-terminal His-6-tagged human KDM4D catalytic domain (1 to 342 residues) assessed as change in entropy by isothermal titration calorimetry analysis
T1 sequence (whole entry): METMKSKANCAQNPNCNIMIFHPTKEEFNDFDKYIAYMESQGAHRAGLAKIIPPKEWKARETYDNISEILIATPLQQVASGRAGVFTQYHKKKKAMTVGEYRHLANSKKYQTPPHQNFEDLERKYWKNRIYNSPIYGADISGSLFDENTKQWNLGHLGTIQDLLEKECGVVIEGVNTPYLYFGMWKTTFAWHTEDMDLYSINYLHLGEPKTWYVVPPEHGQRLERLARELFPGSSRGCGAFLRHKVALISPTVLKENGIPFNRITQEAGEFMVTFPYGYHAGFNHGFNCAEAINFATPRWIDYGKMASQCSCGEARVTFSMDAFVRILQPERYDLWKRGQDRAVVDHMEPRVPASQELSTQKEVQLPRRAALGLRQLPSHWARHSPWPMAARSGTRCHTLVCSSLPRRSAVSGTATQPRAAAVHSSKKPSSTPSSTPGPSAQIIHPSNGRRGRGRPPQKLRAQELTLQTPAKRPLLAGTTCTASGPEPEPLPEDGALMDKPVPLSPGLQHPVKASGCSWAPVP
How it was run: (§1)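 Human KDM4D catalytic domain (residues 1–342) expressed with N-terminal His6-tag, purified by metal affinity chromatography; tag removed by TEV protease for affinity tests, then size-exclusion. Protein concentration measured by A280. ITC at 20 °C in 10 mM HEPES pH 7.5, 0.5 M NaCl, 5% glycerol, 1 mM TCEP. Ligands diluted from DMSO stocks to 0.4–1% final DMSO, with protein DMSO-matched. Ligand titrated into protein in the cell in 13 or 19 injections of 2–3 μL, 180 s spacing, 5 s filter. Two or three runs per ligand. Thermodynamic parameters obtained by baseline adjustment, peak integration, heat normalization per mole of ligand, and fitting.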

[2] = biological target: T1, Lysine-specific demethylase 4D (Homo sapiens); assay: Binding affinity to N-terminal His-6-tagged human KDM4D catalytic domain (1 to 342 residues) assessed as change in enthalpy by isothermal titration calorimetry analysis; how it was run: as §1
[3] = biological target: T2, Lysine-specific demethylase 4D (Homo sapiens, UniProt Q6B0I6); assay: Binding affinity to N-terminal His-6-tagged human KDM4D catalytic domain (1 to 342 residues) assessed as dissociation constant by isothermal titration calorimetry analysis; how it was run: as §1
T2 sequence (Q6B0I6 whole entry): T1 sequence (whole entry)

[4] = biological target: T1, Lysine-specific demethylase 4D (Homo sapiens); assay: Binding affinity to N-terminal His-6-tagged human KDM4D catalytic domain (1 to 342 residues) assessed as change in gibbs free energy by isothermal titration calorimetry analysis; how it was run: as §1

Row | -TdeltaS [1] [kcal/mol] | deltaH [2] [kcal/mol] | Kd [3] [µM] | deltaG [4] [kcal/mol] | SMILES
1 | -4.05 | -1.65 | 55.9 | -5.7 | O=C(O)c1ccnc(NCCCO)c1
2 | -12.9 | 8.5 | 509 | -4.42 | NNC(=O)[C@H](NC(=O)CCCCc1ccccc1)c1nnn[nH]1
3 | -1.35 | -4.6 | 35.5 | -5.97 | CS(=O)(=O)NCCNc1cc(C(=O)O)ccn1
4 | -13.7 | 5.3 | 0.55 | -8.4 | O=C(NO)c1cc(-c2nnn[nH]2)ccn1
